From ChEMBL document CHEMBL1154571, “A cytotoxic sesquiterpene caffeate from the liverwort Bazzanianovae-zelandiae” (2000) come the findings set out here.

Holding throughout (format): functional
Assay [1] has as its system P388. As to the kind of experiment: Cytotoxicity against mouse P388 cells after 72 hrs by MTT assay. In a few lines:
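P-388D1 murine leukemia cells (ATCC CCL 46) were incubated 72 h with a two-fold dilution series of sample. Growth was read by MTT tetrazolium staining absorbance. The concentration giving 50% of solvent-control growth was determined. Values are means of replicates. Mitomycin C at 0.06 μg/mL served as positive control.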

For assay [2], the system named is P388. As to the kind of experiment: Cytotoxicity against mouse P388 cells at 0.06 ug/mL after 72 hrs by MTT assay. Particulars: P388, 72 h, read-out: GI. In a few lines:
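Mitomycin C positive control at 0.06 μg/mL on P-388D1 murine leukemia cells (ATCC CCL 46), 72 h incubation. Growth was read by MTT tetrazolium absorbance and expressed as percent inhibition relative to a solvent control.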
In general terms: Tetrazolium assays rely on reduction of a dye to a coloured formazan, in cell work by metabolically active cells.

Assay [3] can be described thus: Cytotoxicity against human NCI60 cells.
In a further assay the test system is CCRF-CEM. As to the kind of experiment: Cytotoxicity against human CCRF-CEM cells.
Another assay has as its system NCI-H522. As to the kind of experiment: Cytotoxicity against human NCI-H522 cells.
[4] abbreviates: Mus musculus, P388, 72 h, read-out: GI50.

In brackets after ≈: the same amount, converted by molar mass.

The term GI50 denotes the concentration giving 50% growth inhibition. `C=C1CCC2CC1C(C)(C)CC(OC(=O)/C=C/c1ccc(O)c(O)c1)/C=C\2C` (stereo unspecified) [BAZZANENEYL CAFFEATE]: in the assay with P388 [1] (setting [4]), the GI50 was determined as 0.9 µg/mL (≈ 2.35 µM).

Take `O=C(O)/C=C/c1ccc(O)c(O)c1` [CAFFEIC ACID]: the concentration for 50% growth inhibition (GI50) in the assay with P388 [1] (setting [4]) is over 25 µg/mL.

For `O=C(/C=C/c1ccc(O)c(O)c1)O[C@H](C(=O)O)[C@H](OC(=O)/C=C/c1ccc(O)c(O)c1)C(=O)O` [CHICORIC ACID], the 50% growth inhibitory concentration (GI50) with P388 [1] (setting [4]) was over 25 µg/mL.

As to `CO[C@@]12[C@H](COC(N)=O)C3=C(C(=O)C(C)=C(N)C3=O)N1C[C@@H]1N[C@@H]12` [MITOMYCIN], in the assay on P388 [2], the inhibition of growth at 0.06 µg/mL was found to be 43%.

Take `C[C@@H]1CC[C@@]2(C)[C@H](C)/C(=C/CO)CC[C@@]12C` [NAVICULOL]: in the assay on P388 [1] (setting [4]), the 50% growth inhibitory concentration (GI50) was over 25 µg/mL.

Consider `C[C@@H]1CC[C@@]2(C)[C@H](C)/C(=C\COC(=O)/C=C/c3ccc(O)c(O)c3)CC[C@@]12C` [NAVICULYL CAFFEATE], for which the 50% growth inhibitory concentration (GI50) in the assay with P388 [1] was found to be 1.1 µg/mL (≈ 2.86 µM); in the assay on P388 [1] (setting [4]), 0.8 µg/mL (≈ 2.08 µM); in assay [3], 2.5 µg/mL (≈ 6.5 µM); with CCRF-CEM it was 0.4 µg/mL (≈ 1.04 µM); in the assay with NCI-H522 it was 0.5 µg/mL (≈ 1.3 µM).

On to `CC(C)=CCOC(=O)/C=C/c1ccc(O)c(O)c1` [PRENYL CAFFEATE], for which, in the assay with P388 [1] (setting [4]), the 50% growth inhibitory concentration (GI50) is 6.9 µg/mL (≈ 27.8 µM).
